Compound in series [1]: C=C(F)c1sc(CNCCCNc2cc(=O)c3ccccc3[nH]2)c(C)c1Br
Kind of series: Activity of Haemophilus influenzae MetRS by ATP:PPi exchange assay in presence of ATP.

Compound in series [2]: C=C(F)c1sc(CNCCCNc2cc(=O)c3ccccc3[nH]2)c(C)c1Br
Kind of series: Activity of Haemophilus influenzae MetRS by ATP:PPi exchange assay in presence of methionine.

Compound in series [3]: C=C(F)c1sc(CNCCCNc2cc(=O)c3ccccc3[nH]2)c(C)c1Br
Kind of series: Activity of Thermus thermophilus HB8 MetRS by ATP:PPi exchange assay in presence of ATP.

Compound in series [4]: C=C(F)c1sc(CNCCCNc2cc(=O)c3ccccc3[nH]2)c(C)c1Br
Kind of series: Activity of Thermus thermophilus HB8 MetRS by ATP:PPi exchange assay in presence of methionine.

Compound in series [5]: C=C(F)c1sc(CNCCCNc2cc(=O)c3ccccc3[nH]2)c(C)c1Br
Description: Ratio of Kcat to Km for Staphylococcus aureus MetRS L213W mutant in presence of ATP. The essentials: (§1)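 Purified recombinant S. aureus MetRS (30 nM) was assayed by ATP:PPi exchange at 30°C in Tris pH 8.0 with Mg acetate, KCl and DTT. [32P]PPi was matched to ATP, and ATP or methionine was varied. Time points from 1 to 10 min were quenched with EDTA, separated by PEI-cellulose TLC and read by phosphorimager. Initial rates were fitted to Michaelis-Menten.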

Compound in series [6]: C=C(F)c1sc(CNCCCNc2cc(=O)c3ccccc3[nH]2)c(C)c1Br
Description: Activity of Staphylococcus aureus MetRS L213W mutant by ATP:PPi exchange assay in presence of ATP. The essentials:
(§2)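 Purified S. aureus MetRS (wild type or mutant; E. coli-expressed, ammonium sulfate cut, anion exchange) at 30 nM. ATP:PPi exchange at 30°C in 100 mM Tris-HCl pH 8.0, 5–10 mM Mg acetate, 80 mM KCl, 2.5 mM DTT, [32P]PPi plus cold PPi equal to ATP. Quenched with EDTA over 1–10 min, PEI-cellulose TLC, phosphorimager. Initial velocities versus varied ATP or methionine fit to Michaelis-Menten.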

Compound in series [7]: C=C(F)c1sc(CNCCCNc2cc(=O)c3ccccc3[nH]2)c(C)c1Br
Description: Activity of streptococcus aureus MetRS L213W mutant by scintillation proximity assay in presence of tRNA. Particulars: Staphylococcus aureus. On the technique in general: In a scintillation proximity assay essentially only radioactivity close to the scintillant gives light.

Compound in series [8]: C=C(F)c1sc(CNCCCNc2cc(=O)c3ccccc3[nH]2)c(C)c1Br
Kind of series: Activity of Staphylococcus aureus MetRS L213W mutant by ATP:PPi exchange assay in presence of methionine. Put shortly:
as §2

Compound in series [9]: C=C(F)c1sc(CNCCCNc2cc(=O)c3ccccc3[nH]2)c(C)c1Br
Description: Ratio of Kcat to Km for Staphylococcus aureus MetRS L213W mutant in presence of tRNA. The essentials: (§3)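 Purified recombinant S. aureus MetRS was assayed by tRNA aminoacylation at 30°C for 1 to 7.5 min to obtain initial rates. Buffer was Tris pH 8.0 with Mg acetate, 2.5 mM ATP, KCl, DTT, BSA, [3H]methionine and crude E. coli tRNA. Reactions were EDTA-stopped, and charged tRNA was read by scintillation proximity with polylysine beads at pH 2.0.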

Compound in series [10]: C=C(F)c1sc(CNCCCNc2cc(=O)c3ccccc3[nH]2)c(C)c1Br
Kind of series: Ratio of Kcat to Km for Staphylococcus aureus MetRS L213W mutant in presence of methionine. The essentials:
as §1

Compound in series [11]: C=C(F)c1sc(CNCCCNc2cc(=O)c3ccccc3[nH]2)c(C)c1Br
Description: Activity of Staphylococcus aureus MetRS G54S mutant by ATP:PPi exchange assay in presence of ATP. Put shortly:
as §2

Compound in series [12]: C=C(F)c1sc(CNCCCNc2cc(=O)c3ccccc3[nH]2)c(C)c1Br
Description: Activity of Staphylococcus aureus MetRS G54S mutant by ATP:PPi exchange assay in presence of methionine. Put shortly: as §2

Compound in series [13]: C=C(F)c1sc(CNCCCNc2cc(=O)c3ccccc3[nH]2)c(C)c1Br
Description: Ratio of Kcat to Km for Staphylococcus aureus MetRS G54S mutant in presence of tRNA. The essentials: as §3

Compound in series [14]: C=C(F)c1sc(CNCCCNc2cc(=O)c3ccccc3[nH]2)c(C)c1Br
Description: Ratio of Kcat to Km for Staphylococcus aureus MetRS G54S mutant in presence of methionine. The essentials: as §1

Compound in series [15]: C=C(F)c1sc(CNCCCNc2cc(=O)c3ccccc3[nH]2)c(C)c1Br
Description: Ratio of Kcat to Km for Staphylococcus aureus MetRS G54S mutant in presence of ATP. Put shortly: as §1

Compound in series [16]: C=C(F)c1sc(CNCCCNc2cc(=O)c3ccccc3[nH]2)c(C)c1Br
Description: Activity of streptococcus aureus MetRS G54S mutant by scintillation proximity assay in presence of tRNA. To be noted: Staphylococcus aureus.

Substitutions are numbered along the chain they refer to. Numbers in names are those of the source.

B1: Methionine--tRNA ligase (Haemophilus influenzae (strain ATCC 51907 / DSM 11121 / KW20 / Rd)), P43828 (protein)
chain: MTTQPRKILVTCALPYANGAIHLGHMLEHIQADIWVRFQRMRGNKIHFVCADDAHGTPIMLNADKLGITPEELIAKAKADHIRDFAGFNISFDNYHSTHSEENKQLTAEIYNKLKANGFIKSKVISQLFDPEKNMFLPDRFVKGTCPKCKAEDQYGDNCEVCASTYSPMDLINPRSAVSGTTPIVKESEHFFFDLPAFEGMLKEWTRSGSLQSEIANKMQEWFESDLQQWDISRDAPYFGFEIPGAKDKFFYVWLDAPIGYMASFKNLCNREGIDFNEFWAEGSDAELYHFIGKDIVYFHSLFWPAMLEGSGYRKPTNVFAHGYVTVDGAKMSKSRGTFIQASTYLNHIDPECLRYYYAAKLNDRIEDLDFNLEDFVQRVNTDIVNKLVNLASRNAGFIAKRFEGKLADKLEDKSLFAEFTAQAEQIAAYYESREYNKTIREIMALTDKANKYIDEKAPWVIAKEEGKEAELQAVCSMGIELFRVLMSYLKPVLPKLAERAETFLQAELRWDNIHQPLLGHTLAPFKALFSRLEKKQIDAVVEETKALFAAANKAAEKTEAKPTALSAVEPIAETITIDDFAKLDMRVAKVLKCEAVPESNKLLRFELDLGDHTRQVFSGIKAAYNKPEELEGRFVIMVANLAPRKMKFGVSEGMILSAGTGGSDLFLLSADSGVTAGMQVK
The term Km denotes the concentration of substrate that gives half-maximal velocity. For B1, the Km was 1200 µM in [1] and 250 µM in series [2].

B2: Methionine--tRNA ligase (Thermus thermophilus (strain HB8 / ATCC 27634 / DSM 579)), P23395 (protein)
chain: MEKVFYVTTPIYYVNAEPHLGHAYTTVVADFLARWHRLDGYRTFFLTGTDEHGETVYRAAQAAGEDPKAFVDRVSGRFKRAWDLLGIAYDDFIRTTEERHKKVVQLVLKKVYEAGDIYYGEYEGLYCVSCERFYTEKELVEGLCPIHGRPVERRKEGNYFFRMEKYRPWLQEYIQENPDLIRPEGYRNEVLAMLAEPIGDLSISRPKSRVPWGIPLPWDENHVTYVWFDALLNYVSALDYPEGEAYRTFWPHAWHLIGKDILKPHAVFWPTMLKAAGIPMYRHLNVGGFLLGPDGRKMSKTLGNVVDPFALLEKYGRDALRYYLLREIPYGQDTPVSEEALRTRYEADLADDLGNLVQRTRAMLFRFAEGRIPEPVAGEELAEGTGLAGRLRPLVRELKFHVALEEAMAYVKALNRYINEKKPWELFKKEPEEARAVLYRVVEGLRIASILLTPAMPDKMAELRRALGLKEEVRLEEAERWGLAEPRPIPEEAPVLFPKKEAKVEAKPKEEAWIGIEDFAKVELRVAEVLAAEKHPNADRLLVLRLSLGNEERTVVSGIAKWYRPEELVGKKVVLVANLKPAKLRGIESQGMILAAQEGEALALVTVEGEVPPGAVVK
For B2, the Km in series [3] was 180 µM; in series [4], 18 µM.

B3: Methionine--tRNA ligase (Staphylococcus aureus subsp. aureus MW2), Q8NY00 L213W (protein)
chain: MAKETFYITTPIYYPSGNLHIGHAYSTVAGDVIARYKRMQGYDVRYLTGTDEHGQKIQEKAQKAGKTEIEYLDEMIAGIKQLWAKLEISNDDFIRTTEERHKHVVEQVFERLLKQGDIYLGEYEGWYSVPDETYYTESQLVDPQYENGKIIGGKSPDSGHEVELVKEESYFFNISKYTDRLLEFYDQNPDFIQPPSRKNEMINNFIKPGLADWAVSRTSFNWGVHVPSNPKHVVYVWIDALVNYISALGYLSDDESLFNKYWPADIHLMAKEIVRFHSIIWPILLMALDLPLPKKVFAHGWILMKDGKMSKSKGNVVDPNILIDRYGLDATRYYLMRELPFGSDGVFTPEAFVERTNFDLANDLGNLVNRTISMVNKYFDGELPAYQGPLHELDEEMEAMALETVKSYTESMESLQFSVALSTVWKFISRTNKYIDETTPWVLAKDDSQKDMLGNVMAHLVENIRYAAVLLRPFLTHAPKEIFEQLNINNPQFMEFSSLEQYGVLTESIMVTGQPKPIFPRLDSEAEIAYIKESMQPPATEEEKEEIPSKPQIDIKDFDKVEIKAATIINAEHVKKSDKLLKIQVDLDSEQRQIVSGIAKFYTPDDIIGKKVAVVTNLKPAKLMGQKSEGMILSAEKDGVLTLVSLPSAIPNGAVIK
As a reminder, the kcat/Km is the second-order rate constant that governs catalysis at low substrate concentration. In general, kcat refers to the maximal rate divided by the concentration of active sites. Consider B3, for which the kcat/Km came to 17000 M⁻¹ s⁻¹ in series [5], 320000 M⁻¹ s⁻¹ in series [9] and 100000 M⁻¹ s⁻¹ in series [10]. The Km in [6] was 595 µM; in series [7] it was 1.7 µM; in series [8] it was 100 µM. Further, the values for the kcat in series [7] and in series [8] were 0.54 s⁻¹ and 10 s⁻¹, respectively.

B4: Methionine--tRNA ligase (Staphylococcus aureus subsp. aureus MW2), Q8NY00 G54S (protein)
chain: B3 chain with G54S, W213L
In the case of B4, the Km was found to be 500 µM in [11], 75 µM in series [12] and 0.27 µM in [16]. Besides, the kcat in series [12] was 5 s⁻¹; in series [16] it was 0.009 s⁻¹. Moreover, the kcat/Km in series [13] amounted to 33000 M⁻¹ s⁻¹; in series [14], 70000 M⁻¹ s⁻¹; in series [15], 10000 M⁻¹ s⁻¹.

Source of the values: ChEMBL document CHEMBL1629614, “Inhibition of methionyl-tRNA synthetase by REP8839 and effects of resistance mutations on enzyme activity” (Antimicrob Agents Chemother, 2009).
